# Laboratory results reported in ChEMBL document CHEMBL4715754, “Slowing down fat digestion and absorption by an oxadiazolone inhibitor targeting selectively gastric lipolysis” (2016).
# What was measured:
# [1] = target: T1, Pancreatic triacylglycerol lipase (Sus scrofa) (UniProt P00591); test: Inhibition of porcine pancreatic lipase preincubated for 30 mins at 25 degreeC
# T1 sequence (whole entry): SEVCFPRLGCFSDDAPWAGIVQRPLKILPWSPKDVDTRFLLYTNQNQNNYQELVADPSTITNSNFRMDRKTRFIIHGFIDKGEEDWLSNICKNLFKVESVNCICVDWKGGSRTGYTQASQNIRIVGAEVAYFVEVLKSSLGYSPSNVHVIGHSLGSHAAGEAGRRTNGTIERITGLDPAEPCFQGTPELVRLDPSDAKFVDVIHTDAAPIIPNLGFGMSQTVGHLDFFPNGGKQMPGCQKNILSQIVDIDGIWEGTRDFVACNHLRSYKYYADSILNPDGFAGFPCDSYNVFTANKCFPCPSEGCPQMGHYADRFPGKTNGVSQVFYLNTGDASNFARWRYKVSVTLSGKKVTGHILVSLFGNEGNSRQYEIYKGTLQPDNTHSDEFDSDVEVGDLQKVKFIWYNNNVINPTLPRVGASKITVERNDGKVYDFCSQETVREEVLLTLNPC
# Outline: (§1)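 Pancreatic lipase from human pancreatic juice (54 µg/mL HPL stock) or porcine pancreatic extract (32 µg/mL PPL stock) was held in 10 mM MES pH 7.0, 150 mM NaCl. It was pre-incubated with inhibitor from DMSO stock for 30 min at 25 °C with 4 mM NaTDC at varied molar excess. Residual activity was read by pH-stat on tributyrin at 37 °C, pH 8.0, with 2 mM CaCl₂ and 4 mM NaTDC. x_I50 was taken from residual activity; DMSO-only controls were run.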
# Rattus norvegicus [2] = test: Inhibition of lipolysis in mesenteric lymph duct-cannulated Wistar rat model assessed as decrease in intestinal lipid absorption at 5.3 mg/kg supplemented with olive oil emulsion and measured after 6 hrs relative to control; format: functional; design: scale not given: the % may be the effect or the level left
# Outline: (§2)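 Male Wistar rats (8 weeks, 300-350 g), fat-free diet 24 h, mesenteric lymph duct cannulated under ketamine/xylazine. Given 0.8 mL olive oil emulsion (530 mg fatty acids) premixed with inhibitor at 5.3 mg/kg by mouth, then 0.5 mL water. Lymph collected over 24 h; total fatty acids by GC-FID of methyl esters. 7 rats per group; one-way ANOVA with Fisher's test.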
# Rattus norvegicus [3] = test: Inhibition of lipolysis in mesenteric lymph duct-cannulated Wistar rat model assessed as decrease in intestinal lipid absorption at 5.3 mg/kg supplemented with olive oil emulsion and measured after 24 hrs relative to control; format: functional; design: scale not given: the % may be the effect or the level left; outline: as §2
# [4] = target: T2, Gastric triacylglycerol lipase (Canis lupus familiaris) (UniProt P80035); test: Inhibition of recombinant dog gastric lipase preincubated for 1 hr at 25 degreeC
# T2 sequence (whole entry): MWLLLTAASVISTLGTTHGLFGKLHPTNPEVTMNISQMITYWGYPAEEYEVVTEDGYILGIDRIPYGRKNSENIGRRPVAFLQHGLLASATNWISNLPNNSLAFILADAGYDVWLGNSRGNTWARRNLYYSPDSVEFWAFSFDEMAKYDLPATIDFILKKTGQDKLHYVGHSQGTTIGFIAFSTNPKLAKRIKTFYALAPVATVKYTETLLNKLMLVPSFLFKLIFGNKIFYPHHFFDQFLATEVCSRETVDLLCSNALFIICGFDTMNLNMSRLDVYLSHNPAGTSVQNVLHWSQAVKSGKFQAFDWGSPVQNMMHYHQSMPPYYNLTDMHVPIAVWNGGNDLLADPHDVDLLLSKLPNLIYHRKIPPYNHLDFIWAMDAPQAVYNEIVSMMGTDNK
# [5] = target: T1, Pancreatic triacylglycerol lipase (Sus scrofa); test: Inhibition of porcine pancreatic lipase assessed as residual activity at 4.1 mg/ml under duodenal phase at pH 6.5 using liquid test meal measured after 30 to 90 mins relative to control; details: time 30-90 min
# [6] = target: T3, Pancreatic triacylglycerol lipase (Homo sapiens) (UniProt P16233); test: Inhibition of human pancreatic lipase preincubated for 30 mins at 25 degreeC; outline: as §1
# T3 sequence (whole entry): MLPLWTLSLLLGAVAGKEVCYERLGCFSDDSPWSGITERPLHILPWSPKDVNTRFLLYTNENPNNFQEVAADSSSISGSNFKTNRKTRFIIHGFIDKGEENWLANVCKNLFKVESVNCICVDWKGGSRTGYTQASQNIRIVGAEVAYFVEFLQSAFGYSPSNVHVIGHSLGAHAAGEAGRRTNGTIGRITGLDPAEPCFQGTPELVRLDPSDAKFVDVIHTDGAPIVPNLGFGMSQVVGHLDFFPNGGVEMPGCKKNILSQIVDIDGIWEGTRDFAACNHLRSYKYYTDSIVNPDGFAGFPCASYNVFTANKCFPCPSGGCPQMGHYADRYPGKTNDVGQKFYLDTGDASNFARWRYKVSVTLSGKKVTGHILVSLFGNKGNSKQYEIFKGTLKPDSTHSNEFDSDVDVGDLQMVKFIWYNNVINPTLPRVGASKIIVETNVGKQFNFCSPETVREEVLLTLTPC
# Homo sapiens = species on record: Homo sapiens; test: Inhibition of human pancreatic carboxylesterase assessed as residual activity by measuring half-inactivation time at 4:1 molar excess compound concentration preincubated for 1 hr at 25 degreeC
# Outline: (§3)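 Enzyme pre-incubated with inhibitor (DMSO stock) at fixed molar excess for 1 h at 25 °C without substrate: hCEH x_I=4 (1 mM NaTDC assay), RLL and DGL x_I=20 with 4 mM NaTDC, GPLRP2 x_I=2 with 2 mM NaTDC. Residual activity sampled at intervals by pH-stat on tributyrin emulsion at 37 °C; t1/2 taken at 50% residual activity. DMSO-only controls; at least triplicate.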
# Rattus norvegicus [7] = test: Inhibition of lipolysis in mesenteric lymph duct-cannulated Wistar rat model assessed as Tmax for maximum fatty acid concentration at 5.3 mg/kg supplemented with olive oil emulsion and measured after 24 hrs (reference value: 6 hrs); format: functional, organism-based; outline: as §2
# [8] = target: T4, Gastric triacylglycerol lipase (Rattus norvegicus) (UniProt P04634); test: Inhibition of rat lingual lipase assessed as residual activity by measuring half-inactivation time at 20:1 molar excess compound concentration preincubated for 1 hr at 25 degreeC; outline: as §3
# T4 sequence (whole entry): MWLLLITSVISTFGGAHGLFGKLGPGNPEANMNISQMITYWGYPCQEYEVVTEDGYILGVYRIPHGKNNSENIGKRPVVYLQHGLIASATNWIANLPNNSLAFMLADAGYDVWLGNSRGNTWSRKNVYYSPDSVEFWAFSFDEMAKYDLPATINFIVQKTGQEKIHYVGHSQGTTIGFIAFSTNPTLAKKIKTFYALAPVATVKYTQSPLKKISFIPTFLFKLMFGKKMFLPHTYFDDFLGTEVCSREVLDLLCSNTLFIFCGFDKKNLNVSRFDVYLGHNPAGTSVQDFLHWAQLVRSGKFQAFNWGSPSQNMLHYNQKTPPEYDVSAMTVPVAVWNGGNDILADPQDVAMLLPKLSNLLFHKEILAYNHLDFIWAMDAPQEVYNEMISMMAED
Structure (SMILES),XI50 [1] [molar excess],Activity (Rattus norvegicus [2]) [%],Activity (Rattus norvegicus [3]) [%],XI50 [4] [molar excess],Activity [5] [%],XI50 [6] [molar excess],T1/2 (Homo sapiens) [min],Tmax (Rattus norvegicus [7]) [min],T1/2 [8] [min]
O=c1oc(OCCOCc2ccccc2)nn1-c1cccc(Oc2ccccc2)c1,> 400,-9.1,-24,0.5,94.4,> 400,1.31,300,4.95
CCCCCCCCCCC[C@@H](C[C@@H]1OC(=O)[C@H]1CCCCCC)OC(=O)[C@@H](CC(C)C)NC=O,1.35,-37.4,-70.9,5.6,,11.1,0.52,360,0.39
